# Most compounds without a hit are left out; they make up all but 1.9% or so of the library.
# RanGTP-Impb inh: inhibitors of RanGTP-importin-beta interaction, primary screen, biochemical, FRET, CFP-Ran, YFP-importin-beta, homogeneous | cell-free CFP-Ran/YFP-importin-beta FRET ratio | inhibition, % (no concentration beside the values) | 1.1% of 300,000 active;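 active means more than half of the replicate wells show a fall in the fluorescence ratio signal beyond about 16%, limit read from the data, passing the limit was not always enough; inconclusive means exactly half of the replicate wells pass the set limit; inactive means fewer than half of replicates pass the limit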;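 further: 0% = DMSO wells and 100% = Ran loaded with GDP instead of GTP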
# HDAC3 inh: blocks human histone deacetylase 3. O15379. recombinant HDAC3, fluorogenic peptide/trypsin coupled, fluorescence. inhibition, % at 8.3 µM. 0.15% of 320,000 active; in the data active means inhibition above about 26%, passing the limit was not always enough; inconclusive means no clear call, values can overlap the other calls
# Target sequence (O15379 whole entry, looked up): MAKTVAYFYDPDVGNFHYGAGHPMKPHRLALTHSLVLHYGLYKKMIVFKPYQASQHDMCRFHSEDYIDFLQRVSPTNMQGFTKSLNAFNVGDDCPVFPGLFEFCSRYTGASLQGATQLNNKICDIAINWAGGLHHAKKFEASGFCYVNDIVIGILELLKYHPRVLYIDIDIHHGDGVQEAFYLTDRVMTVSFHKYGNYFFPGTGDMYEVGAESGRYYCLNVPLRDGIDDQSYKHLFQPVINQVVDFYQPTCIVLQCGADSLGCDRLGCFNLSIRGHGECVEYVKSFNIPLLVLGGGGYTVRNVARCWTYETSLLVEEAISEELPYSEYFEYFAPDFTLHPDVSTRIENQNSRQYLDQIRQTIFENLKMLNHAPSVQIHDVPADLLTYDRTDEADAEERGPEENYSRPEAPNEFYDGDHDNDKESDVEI
# Runt-SMMHC FRET: Runt domain-CBFb-SMMHC interaction inhibition; inhibition, % at 20 µM; AID 1434; Q01196+Q13951; 0.74% of 220,000 active; Cerulean-Runt/Venus-CBFb-SMMHC FRET ratio 530/480, 1 h;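 active means mean inhibition across duplicate retests at 20 µM reaching about 50%, limit read from the data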;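 further: 0% = DMSO wells and 100% = wells with excess untagged CBFb-SMMHC; inhibitors lower the FRET ratio by blocking Runt binding to CBFb-SMMHC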
# Runt-CBFb FRET: blocks binding of human RUNX1 Runt domain to CBFb | 0.46% of 220,000 active | Cerulean-Runt/Venus-CBFb FRET ratio 530/480, 1 h | Q01196+Q13951 | inhibition, % at 20 µM;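 active means inhibition over about 50% at 20 µM in the single-dose screen, limit read from the data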;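 further: 0% = DMSO wells and 100% = excess unlabeled CBFb competitor control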
#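 Doses: 20 µM compound in 1% DMSO | Material: Cerulean-labeled Runt domain protein | Amount: Each fluorescent fusion protein 100 nM | Schedule: Two 1 h room-temperature incubations shielded from light | Measured by: FRET fluorescence | Evaluation: Loss of energy transfer signal | Controls: Unlabeled CBFb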
# LANA-H2B inh: blocks KSHV LANA binding to histone H2A/H2B | Q9QR71 | cell-free LANA-H2A/H2B peptide, fluorescence polarization | 0.6% of 320,000 active | inhibition, % (no concentration beside the values); in the data active means inhibition mostly above about 10%, no sharp cut-off; inactive means mostly below about 6.7%
# CaV13 ICDI inh: Primary screen for inhibitors of IQ motif and Ca2+-dependent inactivation inhibitor domain binding in CACNA1D, Förster resonance energy transfer in living cells, …. inhibition, % at 12.3 µM. 0.098% of 340,000 active. HEK cells, CFP/YFP FRET ICDI-IQ, plate reader, 10 min; percent FRET-ratio fall versus neutral wells. AID 743397;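 active means mean replicate inhibition of at least 30% and at least 1% of replicates passing that level; inconclusive means only one of the two criteria is met; inactive means neither criterion is met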;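 further: 0% = median of the neutral control wells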
# * hit, by the source's call; ? = inconclusive; . = no result given.
SMILES,RanGTP-Impb inh,HDAC3 inh,Runt-SMMHC FRET,Runt-CBFb FRET,LANA-H2B inh,CaV13 ICDI inh
COc1cccc(N2CCN(S(=O)(=O)c3ccc4c(c3)oc(=O)n4C)CC2)c1,1.5,-0.1,.,.,-1.9,-2.5
COc1ccc2oc(C(=O)OCC(=O)NCC3CCCO3)c(C)c2c1 (stereo not given),.,-16.1,.,.,1.6,-5.1
CCCc1c(C(=O)N/N=C(\C)c2cc(C)sc2C)nnn1-c1nonc1N,.,.,.,.,.,-2.5
CN(C)c1ccc(/C=C(\C#N)C(=O)NCc2ccco2)cc1,?,.,58.5*,90.3*,.,.
C=CCn1c(=N)c(C(=O)NCCCOC)cc2c(=O)n3cc(C)ccc3nc21,2.2,-462.4,79.3*,10.4,1.0,25.1
CC(C)OC(=O)c1sc2nc(-c3ccccc3)ccc2c1N,20.2*,-4.5,4.3,-0.7,1.8,10.9
CN1CCc2c(sc3c2C(=O)NC(/C=C/c2ccco2)N3)C1 (stereo not given),77.7*,9.1,.,.,-14.3,-7.3
COc1ccccc1CNc1nc(NCc2cnc(C)cn2)c2sccc2n1,.,.,.,.,.,-3.3
Cc1c(-c2ccccc2)oc2c(C(=O)OCC(=O)Nc3ccc(C(N)=O)cc3)cccc2c1=O,1.2,-2.4,2.7,-2.7,28.4*,-12.3
N#Cc1cc(O)c(-n2nnc3ccccc32)cc1C#N,-2.1,3.4,-5.1,0.3,0.2,-4.6
CC(C)=C1C2CCC1C1C(=O)N(c3nc(-c4ccccc4)c(C)s3)C(=O)C21 (stereo not given),0.8,7.5,-3.5,-2.5,3.3,-4.0
COC(=O)C1=C(N)Oc2cc(C)n(Cc3ccncc3)c(=O)c2C1c1cccnc1 (stereo not given),-2.6,1.6,.,.,1.6,-6.9
N#C/C(=C\c1c(Oc2ccc(Cl)cc2)nc2ccccn2c1=O)C(=O)NC1CCS(=O)(=O)C1 (stereo not given),50.9*,-7.4,.,.,7.7,-0.4
NC(=O)c1sc2nc(-c3ccccc3)c3c(c2c1N)CCCC3,3.0,3.6,3.2,.,4.4,-2.9
Cc1ccc(C)c(NC(=S)NCCCN2CCOCC2)c1,-2.1,3.5,-5.5,0.4,-0.7,-6.0
CCOc1ccc2[nH]c3ncccc3c(=O)c2c1,34.3*,6.2,.,.,4.2,-3.2
CCCCc1nnc(NC(=O)C(C)Sc2nc(C)cc(=O)[nH]2)s1 (stereo not given),8.7,-2.6,-3.5,.,12.3*,-2.8
CCCCCCOc1ccc(/C(N)=N/O)cc1,1.1,5.8,1.3,-1.7,-1.1,.
Cc1cc(C)c(S(=O)(=O)N2CCc3ccccc32)c(C)c1,9.7,1.9,.,.,-16.8,-3.6
O=C(CN1C(=O)CCC1=O)Nc1nc(-c2ccc(Oc3ccccc3)cc2)cs1,-0.5,-6.3,-7.4,-4.2,0.0,-7.0
Cc1ccc(-n2nc(C)c(NS(=O)(=O)c3ccccc3)c2C)cc1C,36.3*,0.0,1.5,-0.6,-5.7,-7.6
O=C(Cc1ccccc1)N/N=C/c1cc(Br)cc(Cl)c1O,18.1*,-3.9,91.8*,28.3,-2.7,-5.1
CC1CCCN(C(=O)C(=O)Nc2ccc3nc4n(c(=O)c3c2)CCCCC4)C1 (stereo not given),3.0,.,.,.,-0.1,-5.8
COc1ccc(OC)c(NC(=O)COC(=O)COc2ccc(Nc3ccccc3)cc2)c1,.,0.5,.,.,4.8,-10.6
CC1CN(c2cc(=O)n(-c3ccccc3)c(=O)[nH]2)CC(C)O1 (stereo not given),13.3,-3.5,-3.5,3.6,-3.4,-3.3
N#Cc1c(NCCO)nc(NCc2ccccc2)c2c1CCN(Cc1ccccc1)C2,136.9*,-6.5,79.3*,32.0,-1.0,.
O=C(NCc1cccc(F)c1)c1cccc2c1C(=O)c1ccc(N3CCCC3)cc1S2(=O)=O,.,9.9,.,.,25.2*,.
O=C(NCCc1ccc(F)cc1)c1ccc(Cl)c(S(=O)(=O)N2CCOCC2)c1,.,5.7,.,.,-1.2,-3.0
Cc1nnc(Sc2c(N)n(C)c(=O)[nH]c2=O)s1,18.9*,10.1,5.3,-1.2,-0.3,-7.6
CCOC(=O)c1cnc2ccccc2c1Nc1ccc2c(c1)OCCO2,0.2,-9.8,1.4,-1.6,15.9*,-2.3

# Screens from PubChem.
